Activity calls are given as the source filed them. No cut-off for these calls is given here.
Experiments:
[1] = target: Proto-oncogene tyrosine-protein kinase Src (Homo sapiens, UniProt P12931); conditions: BaF3
[2] = Antiproliferative activity against human MEG01 cells assessed as cell viability after 72 hrs by CellTiter-Glo or CCK-8 assay; format: functional; conditions: MEG-01, 72 h
[3] = target: T1, Bcr/Abl fusion protein (Homo sapiens) (UniProt P00519+P11274); test: Inhibition of BCR/ABL autophosphorylation at Y245 site in human KU812 cells at 300 nM after 1 hr by immunoblotting method; format: cell-based
Summary of the method: (§1)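 KU812, K562 and MEG-01 cells were exposed to compound at the indicated concentrations for 1 h. Whole-cell lysates were then analysed by Western blot for phosphorylated signaling proteins.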

[4] = AUC(0 to t) in Sprague-Dawley rat at 10 mg/kg, po; format: ADME, organism-based; conditions: in vivo
[5] = AUC(0 to infinity) in Sprague-Dawley rat at 10 mg/kg, po; format: ADME, organism-based; set-up: dose 10 mg/kg, time infinity, route oral; conditions: in vivo
[6] = AUC(0 to t) in Sprague-Dawley rat at 1 mg/kg, iv; format: ADME, organism-based; conditions: in vivo
[7] = target: Tyrosine-protein kinase HCK (Homo sapiens) (UniProt P08631); test: Inhibition of full length human wild type HCK expressed in bacterial expression system assessed as residual activity at 1 uM relative to control
KU812 cell line [8] = test: Induction of apoptosis in human KU812 cells assessed as increase in cleaved caspase3 level at 100 nM after 24 hrs by immunoblotting method; format: functional, cell-based
MV4-11 = test: Antiproliferative activity against human MV4-11 cells assessed as cell viability after 72 hrs by CellTiter-Glo or CCK-8 assay; format: functional; conditions: MV4-11, 72 h
[9] = target: Tyrosine-protein kinase ABL1 (Homo sapiens, UniProt P00519); test: Inhibition of full length recombinant human ABL1 expressed in Baculovirus expression system
Summary of the method: (§2)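 IC50 values were determined with the Invitrogen SelectScreen biochemical kinase assay.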

[10] = target: T1, Bcr/Abl fusion protein (Homo sapiens); test: Inhibition of BCR/ABL in human K562 cells assessed as downregulation of CrkL phosphorylation at […] site after 1 hr by immunoblotting method; format: cell-based
Summary of the method: as §1

K562 [11] = test: Induction of apoptosis in human K562 cells assessed as increase in cleaved PARP level at 100 nM after 48 hrs by immunoblotting method; format: functional, cell-based
[12] = AUC(0 to infinity) in Sprague-Dawley rat at 1 mg/kg, iv; format: ADME, organism-based; set-up: dose 1 mg/kg, route intravenous, time infinity; conditions: in vivo
[13] = target: T1, Bcr/Abl fusion protein (Homo sapiens); test: Inhibition of BCR/ABL in human K562 cells assessed as downregulation of ERK phosphorylation at Thr202/Tyr204 site after 1 hr by immunoblotting method; format: cell-based
Summary of the method: as §1

K562 [14] = test: Induction of apoptosis in human K562 cells xenografted in nu/nu mouse at 25 and 50 mg/kg/day, qd administered through oral gavage measured after 16 days by TUNEL staining-based assay; format: functional, organism-based
Summary of the method: (§3)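 Female nu/nu mice bore established K562 xenografts and received daily oral dosing at 25.0 or 50.0 mg/kg/d, or vehicle, starting when tumors reached 200 to 400 mm3, for 16 days. Groups had 5 animals; data are mean ± SEM. Tumor size and body weight were normalized to initial values, and final tumor weight was recorded. Tumor tissue was stained with HE, Ki-67 and TUNEL.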

K562 [15] = test: Antiproliferative activity against human K562 cells xenografted in nu/nu mouse at 25 and 50 mg/kg/day, qd administered through oral gavage measured after 16 days by Ki-67 staining-based immunohistochemical analysis; format: functional, organism-based
Summary of the method: as §3

[16] = target: Discoidin domain-containing receptor 2 (Homo sapiens, UniProt Q16832); test: Inhibition of recombinant human GST-tagged DDR2 expressed in Baculovirus expression system
Summary of the method: as §2

[17] = Antiproliferative activity against human U937 cells assessed as cell viability after 72 hrs by CellTiter-Glo or CCK-8 assay; format: functional; conditions: U-937, 72 h
[18] = Tmax in Sprague-Dawley rat at 10 mg/kg, po; format: ADME, organism-based; conditions: in vivo
KU812 cell line [19] = test: Induction of apoptosis in human KU812 cells assessed as increase in cleaved PARP level at 100 nM after 24 hrs by immunoblotting method; format: functional, cell-based
[20] = target: T1, Bcr/Abl fusion protein (Homo sapiens); test: Inhibition of BCR/ABL in human MEG01 cells assessed as downregulation of Stat5 phosphorylation at […] site after 1 hr by immunoblotting method; format: cell-based; conditions: MEG-01
Summary of the method: as §1

[21] = target: Mitogen-activated protein kinase 14 (Homo sapiens, UniProt Q16539); test: Inhibition of P38-alpha phosphorylation in human K562 cells at 0.01 to 3 uM after 1 hr by immunoblotting method; format: cell-based
Summary of the method: as §1

[22] = target: Transcription factor ETV6/Tyrosine-protein kinase ABL1 (Homo sapiens) (UniProt P00519+P41212); conditions: BaF3
BaF3 = conditions: Homo sapiens
[23] = target: Tyrosine-protein kinase Blk (Homo sapiens) (UniProt P51451); conditions: BaF3
[24] = target: T2, Discoidin domain-containing receptor 2 (Homo sapiens) (UniProt Q16832); conditions: BaF3
T2 sequence (whole entry): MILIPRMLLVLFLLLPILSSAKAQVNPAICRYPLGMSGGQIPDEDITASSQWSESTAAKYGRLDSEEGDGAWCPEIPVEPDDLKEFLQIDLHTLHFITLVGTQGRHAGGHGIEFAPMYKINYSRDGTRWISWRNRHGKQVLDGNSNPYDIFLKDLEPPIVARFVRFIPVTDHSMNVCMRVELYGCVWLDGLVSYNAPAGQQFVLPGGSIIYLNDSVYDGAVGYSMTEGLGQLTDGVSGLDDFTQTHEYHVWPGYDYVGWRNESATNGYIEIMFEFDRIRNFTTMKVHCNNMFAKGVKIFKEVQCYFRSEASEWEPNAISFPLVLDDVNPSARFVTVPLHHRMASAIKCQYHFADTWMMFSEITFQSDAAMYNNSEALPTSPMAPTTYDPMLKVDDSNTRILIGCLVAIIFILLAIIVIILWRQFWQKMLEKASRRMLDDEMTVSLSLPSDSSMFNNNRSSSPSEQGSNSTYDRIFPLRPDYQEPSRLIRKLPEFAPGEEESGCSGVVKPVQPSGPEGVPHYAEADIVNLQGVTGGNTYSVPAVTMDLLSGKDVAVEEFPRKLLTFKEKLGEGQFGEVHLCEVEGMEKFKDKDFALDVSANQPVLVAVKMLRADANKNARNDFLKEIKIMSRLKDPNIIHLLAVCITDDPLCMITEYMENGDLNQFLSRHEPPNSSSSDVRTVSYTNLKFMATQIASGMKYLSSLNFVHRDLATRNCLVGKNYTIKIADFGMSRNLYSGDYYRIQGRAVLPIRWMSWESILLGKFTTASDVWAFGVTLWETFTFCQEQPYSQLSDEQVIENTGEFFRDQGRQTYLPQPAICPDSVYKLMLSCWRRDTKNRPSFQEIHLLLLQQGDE

K562 [25] = test: Antiproliferative activity against human K562 cells assessed as cell viability after 72 hrs by CellTiter-Glo or CCK-8 assay; format: functional; conditions: K562, 72 h
[26] = Antiproliferative activity against […] CHL cells assessed as cell viability after 72 hrs by CellTiter-Glo or CCK-8 assay; format: cell-based, Cricetulus griseus; conditions: chinese hamster

T1 sequence (P00519 whole entry, looked up, the tested form may be a part): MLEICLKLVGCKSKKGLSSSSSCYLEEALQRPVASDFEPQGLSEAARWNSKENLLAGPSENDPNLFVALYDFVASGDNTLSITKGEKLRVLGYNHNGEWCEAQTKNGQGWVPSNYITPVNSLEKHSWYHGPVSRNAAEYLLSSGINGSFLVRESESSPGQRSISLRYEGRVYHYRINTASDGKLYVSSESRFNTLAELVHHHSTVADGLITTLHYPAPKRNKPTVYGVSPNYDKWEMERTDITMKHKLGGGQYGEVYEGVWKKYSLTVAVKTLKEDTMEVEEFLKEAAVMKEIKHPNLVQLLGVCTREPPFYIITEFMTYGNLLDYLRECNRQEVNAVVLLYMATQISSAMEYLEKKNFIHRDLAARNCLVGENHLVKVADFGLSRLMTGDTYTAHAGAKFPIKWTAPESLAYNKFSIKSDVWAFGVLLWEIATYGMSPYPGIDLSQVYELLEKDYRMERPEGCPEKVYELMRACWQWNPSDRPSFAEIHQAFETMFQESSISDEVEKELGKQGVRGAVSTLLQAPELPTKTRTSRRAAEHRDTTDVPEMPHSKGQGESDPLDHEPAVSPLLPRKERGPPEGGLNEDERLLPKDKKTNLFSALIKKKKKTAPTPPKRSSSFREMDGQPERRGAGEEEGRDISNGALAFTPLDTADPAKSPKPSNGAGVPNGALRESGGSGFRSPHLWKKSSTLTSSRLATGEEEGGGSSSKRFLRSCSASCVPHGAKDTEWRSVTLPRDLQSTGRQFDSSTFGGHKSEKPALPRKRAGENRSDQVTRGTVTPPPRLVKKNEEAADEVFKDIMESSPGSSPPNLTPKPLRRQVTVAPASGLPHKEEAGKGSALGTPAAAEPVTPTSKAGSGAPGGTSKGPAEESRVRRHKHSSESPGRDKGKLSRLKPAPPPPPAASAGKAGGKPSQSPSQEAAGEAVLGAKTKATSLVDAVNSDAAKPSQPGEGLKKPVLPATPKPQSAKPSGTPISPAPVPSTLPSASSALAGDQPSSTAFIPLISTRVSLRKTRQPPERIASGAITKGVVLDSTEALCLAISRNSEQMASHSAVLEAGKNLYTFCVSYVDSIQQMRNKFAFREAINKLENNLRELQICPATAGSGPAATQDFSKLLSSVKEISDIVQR
T1 sequence (P11274 whole entry, looked up, the tested form may be a part): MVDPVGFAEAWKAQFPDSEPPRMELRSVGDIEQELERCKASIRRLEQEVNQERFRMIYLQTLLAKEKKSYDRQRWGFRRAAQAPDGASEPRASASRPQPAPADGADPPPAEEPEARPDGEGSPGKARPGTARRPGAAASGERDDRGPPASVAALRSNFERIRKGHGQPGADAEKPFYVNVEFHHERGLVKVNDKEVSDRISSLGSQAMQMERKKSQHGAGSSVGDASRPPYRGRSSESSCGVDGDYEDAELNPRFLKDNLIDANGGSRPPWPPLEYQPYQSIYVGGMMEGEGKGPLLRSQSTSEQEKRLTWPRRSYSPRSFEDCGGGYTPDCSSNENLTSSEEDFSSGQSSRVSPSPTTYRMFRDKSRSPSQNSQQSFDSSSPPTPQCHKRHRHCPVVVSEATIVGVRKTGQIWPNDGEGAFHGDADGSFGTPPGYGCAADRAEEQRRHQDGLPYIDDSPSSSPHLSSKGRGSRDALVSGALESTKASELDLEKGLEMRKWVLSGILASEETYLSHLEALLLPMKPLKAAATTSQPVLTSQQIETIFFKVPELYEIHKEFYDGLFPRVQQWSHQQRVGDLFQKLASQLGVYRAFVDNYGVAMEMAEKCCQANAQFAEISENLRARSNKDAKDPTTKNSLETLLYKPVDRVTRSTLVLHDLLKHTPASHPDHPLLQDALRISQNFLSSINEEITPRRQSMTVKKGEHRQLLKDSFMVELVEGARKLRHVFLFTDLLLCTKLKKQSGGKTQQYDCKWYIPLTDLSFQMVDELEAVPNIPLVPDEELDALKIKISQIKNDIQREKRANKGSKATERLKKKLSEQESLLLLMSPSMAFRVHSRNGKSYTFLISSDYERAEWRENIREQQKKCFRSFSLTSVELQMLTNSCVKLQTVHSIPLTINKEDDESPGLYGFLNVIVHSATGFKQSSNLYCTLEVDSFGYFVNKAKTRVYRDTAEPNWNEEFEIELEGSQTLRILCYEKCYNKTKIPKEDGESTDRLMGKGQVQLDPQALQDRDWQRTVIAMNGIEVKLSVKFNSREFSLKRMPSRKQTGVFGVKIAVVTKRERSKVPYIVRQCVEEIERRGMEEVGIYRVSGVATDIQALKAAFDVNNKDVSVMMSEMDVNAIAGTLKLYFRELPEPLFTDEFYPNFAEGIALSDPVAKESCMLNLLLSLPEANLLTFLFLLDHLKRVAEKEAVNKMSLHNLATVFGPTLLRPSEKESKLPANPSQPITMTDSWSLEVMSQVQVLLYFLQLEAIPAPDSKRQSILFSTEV
Sequence of Tyrosine-protein kinase HCK (Homo sapiens) (P08631 2-526 limits assumed): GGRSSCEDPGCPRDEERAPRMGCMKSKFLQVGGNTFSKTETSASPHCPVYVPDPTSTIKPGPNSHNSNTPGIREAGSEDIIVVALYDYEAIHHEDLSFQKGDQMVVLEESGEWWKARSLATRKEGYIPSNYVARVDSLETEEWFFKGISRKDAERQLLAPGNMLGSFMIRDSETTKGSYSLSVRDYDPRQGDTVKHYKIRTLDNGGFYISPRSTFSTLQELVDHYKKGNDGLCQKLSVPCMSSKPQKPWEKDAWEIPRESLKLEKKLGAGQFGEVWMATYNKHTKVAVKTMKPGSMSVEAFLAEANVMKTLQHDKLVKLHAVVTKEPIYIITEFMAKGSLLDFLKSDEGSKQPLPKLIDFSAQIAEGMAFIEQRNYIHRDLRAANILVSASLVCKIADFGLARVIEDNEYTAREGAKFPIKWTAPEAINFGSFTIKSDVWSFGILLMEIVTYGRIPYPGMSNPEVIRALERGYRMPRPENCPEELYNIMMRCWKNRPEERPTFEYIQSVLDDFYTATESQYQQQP
Sequence of Tyrosine-protein kinase ABL1 (P00519 whole entry): as the sequence (P00519 whole entry, looked up, the tested form may be a part) above
Sequence of Transcription factor ETV6/Tyrosine-protein kinase ABL1 (Homo sapiens) (P00519 whole entry, looked up): as the sequence (P00519 whole entry, looked up, the tested form may be a part) above
Sequence of Transcription factor ETV6/Tyrosine-protein kinase ABL1 (Homo sapiens) (P41212 whole entry, looked up): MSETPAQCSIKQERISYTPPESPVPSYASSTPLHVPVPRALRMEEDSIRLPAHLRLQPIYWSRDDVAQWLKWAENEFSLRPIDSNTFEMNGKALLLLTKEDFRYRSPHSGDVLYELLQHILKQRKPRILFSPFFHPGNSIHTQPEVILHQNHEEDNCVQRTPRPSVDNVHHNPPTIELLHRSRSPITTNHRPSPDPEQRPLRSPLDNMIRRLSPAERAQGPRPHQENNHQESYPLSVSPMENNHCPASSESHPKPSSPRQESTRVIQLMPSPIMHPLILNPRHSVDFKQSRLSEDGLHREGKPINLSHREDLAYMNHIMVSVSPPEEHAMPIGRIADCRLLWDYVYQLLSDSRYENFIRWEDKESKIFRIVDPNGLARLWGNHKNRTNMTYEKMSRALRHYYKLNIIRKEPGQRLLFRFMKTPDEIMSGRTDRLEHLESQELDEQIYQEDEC
Sequence of Proto-oncogene tyrosine-protein kinase Src (P12931 2-536 limits assumed): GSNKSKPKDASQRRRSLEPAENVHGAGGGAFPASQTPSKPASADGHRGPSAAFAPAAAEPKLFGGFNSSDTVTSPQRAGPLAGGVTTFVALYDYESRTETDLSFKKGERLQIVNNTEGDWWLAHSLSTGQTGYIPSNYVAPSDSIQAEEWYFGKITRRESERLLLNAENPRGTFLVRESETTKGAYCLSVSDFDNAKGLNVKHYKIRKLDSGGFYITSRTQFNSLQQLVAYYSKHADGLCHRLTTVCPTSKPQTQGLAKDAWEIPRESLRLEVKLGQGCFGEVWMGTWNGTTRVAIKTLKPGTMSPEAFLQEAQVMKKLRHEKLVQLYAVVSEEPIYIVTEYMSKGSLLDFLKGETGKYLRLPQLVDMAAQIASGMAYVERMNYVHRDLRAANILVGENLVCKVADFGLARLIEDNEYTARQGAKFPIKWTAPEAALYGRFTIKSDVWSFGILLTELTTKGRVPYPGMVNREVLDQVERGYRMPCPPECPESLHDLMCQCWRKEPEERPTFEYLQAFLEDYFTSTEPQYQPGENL
Sequence of Tyrosine-protein kinase Blk (Homo sapiens) (P51451 2-505 limits assumed): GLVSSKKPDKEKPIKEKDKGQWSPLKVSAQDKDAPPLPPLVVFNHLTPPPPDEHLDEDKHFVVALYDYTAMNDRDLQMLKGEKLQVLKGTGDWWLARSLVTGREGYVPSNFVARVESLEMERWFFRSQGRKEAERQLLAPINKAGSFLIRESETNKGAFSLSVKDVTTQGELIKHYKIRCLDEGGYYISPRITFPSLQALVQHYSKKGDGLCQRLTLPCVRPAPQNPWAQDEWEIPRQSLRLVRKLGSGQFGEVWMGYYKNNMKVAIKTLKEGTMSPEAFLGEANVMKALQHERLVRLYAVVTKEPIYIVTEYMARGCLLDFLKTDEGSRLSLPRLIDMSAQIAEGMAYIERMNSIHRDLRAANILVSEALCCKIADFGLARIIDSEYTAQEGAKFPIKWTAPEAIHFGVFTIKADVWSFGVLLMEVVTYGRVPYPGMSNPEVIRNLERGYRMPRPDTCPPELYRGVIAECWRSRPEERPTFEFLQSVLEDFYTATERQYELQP
Sequence of Mitogen-activated protein kinase 14 (Q16539 whole entry): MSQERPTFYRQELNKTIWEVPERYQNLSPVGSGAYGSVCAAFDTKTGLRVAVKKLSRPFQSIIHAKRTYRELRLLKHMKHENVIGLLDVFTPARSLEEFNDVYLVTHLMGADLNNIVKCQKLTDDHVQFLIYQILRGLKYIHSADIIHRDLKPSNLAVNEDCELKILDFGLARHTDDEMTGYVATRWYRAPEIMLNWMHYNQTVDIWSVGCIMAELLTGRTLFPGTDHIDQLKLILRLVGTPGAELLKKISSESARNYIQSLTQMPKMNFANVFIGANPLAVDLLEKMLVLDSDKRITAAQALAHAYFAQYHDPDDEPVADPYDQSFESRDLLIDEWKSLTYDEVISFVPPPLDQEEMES

Structure (SMILES): CNc1nc(Nc2ccc(C)c(N)c2)ncc1C(=O)Nc1cc(NC(=O)c2cccc(C(F)(F)F)c2)ccc1C
- GI50 [1]: 200 nM
- GI50 [2]: 16 nM
- inhibition [3]: Active
- AUC(0-t) [4]: 1720 ng·h/mL
- AUC(0-inf) [5]: 1740 ng·h/mL
- AUC(0-t) [6]: 636 ng·h/mL
- Activity [7]: 0.7%
- Activity (KU812 cell line [8]): Active
- GI50 (MV4-11): 8000 nM
- IC50 [9]: 70 nM
- inhibition [10]: Dose-dependent effect
- Activity (K562 [11]): Active
- AUC(0-inf) [12]: 721 ng·h/mL
- inhibition [13]: Dose-dependent effect
- Activity (K562 [14]): Active
- Activity (K562 [15]): Active
- IC50 [16]: 457 nM
- GI50 [17]: > 10000 nM
- Tmax [18]: 1 h
- Activity (KU812 cell line [19]): Active
- inhibition [20]: Dose-dependent effect
- inhibition [21]: Active
- GI50 [22]: 53 nM
- GI50 (BaF3): 73 nM
- GI50 [23]: 1100 nM
- GI50 [24]: > 10000 nM
- GI50 (K562 [25]): 14 nM
- GI50 at 72 h [26]: > 10000 nM

Source: ChEMBL document CHEMBL3779840, “Discovery of 2-((3-Amino-4-methylphenyl)amino)-N-(2-methyl-5-(3-(trifluoromethyl)benzamido)phenyl)-4-(methylamino)pyrimidine-5-carboxamide (CHMFL-ABL-053) as a Potent, Selective, and Orally Available BCR-ABL/SRC/p38 Kinase Inhibitor for Chronic Myeloid Leukemia” (J Med Chem, 2016)
